Measurements collected from several papers.
Each line is one published result; the experiments were not run side by side.
Read-out: cell growth or viability

The IC50 of `COc1cc2nc(N3CCN(C(=O)c4ccco4)CC3)nc(N)c2cc1OC` is reported as 34.8 µM (CNE-2; MTT; 48 h).
With `C=C(F)C(=O)N1CCN(c2nc(OC[C@@H]3CCCN3C)nc3c2CCN(c2cccc4cccc(Cl)c24)C3)C[C@@H]1CC#N` the IC50 was 2.01 µM (ASPC1; ATP luminescence).
For `Cc1cc(/C=C/C#N)cc(C)c1Nc1ccnc(Nc2ccc(C#N)cc2)n1`, the IC50 was 18.7 µM (CNE-2; MTT; 48 h).
The IC50 of `Nc1ccc(/C=C/C(=O)N2CCc3c(oc4c(-c5ccc(F)cc5)cc(-c5ccc(C(=O)N6CCOCC6)nn5)cc34)C2)cn1` is reported as 0.87 µM (ASPC1; CCK-8; 72 h).
`C=CC(=O)N1CCN(c2nc(=O)n(-c3c(C)ccnc3C(C)C)c3nc(-c4c(O)cccc4F)c(F)cc23)[C@@H](C)C1` gave an IC50 of 0.111 µM (SW756; ATP luminescence).
`CCN1[C@@H](C(=O)NC23CCC(C(=O)O)(CC2)CC3)[C@H](c2cccc(Cl)c2F)[C@]2(C(=O)Nc3cc(Cl)ccc32)C12CCCCC2` has a GI50 of 0.157 µM (SW982; resazurin; 72 h).
`C=CC(=O)NC1CCN(c2ncc3ncnc(Nc4ccc(Oc5ccc6c(c5)ncn6C)c(C)c4)c3n2)CC1` has an EC50 of 0.0284 µM (EFM-192A).
`O=C(NO)c1ccc(CNc2nc3cccc(-c4ccc5c(c4)OCO5)n3n2)cc1` has a GI50 of 0.66 µM (CAKI-1; SRB).
`Nc1ccc(/C=C/C(=O)NCc2cc3cc(-c4ccc(C(=O)N5CCC(F)(F)CC5)cc4)cc(-c4ccc(F)cc4)c3o2)cn1` gave an IC50 of 0.44 µM (ASPC1; CCK-8; 72 h).
`CC1(C)CCC2(CC1)N[C@@H](C(=O)N[C@@H]1CC[C@@H](C(N)=O)OC1)[C@H](c1ccnc(Cl)c1F)[C@]21C(=O)Nc2cc(Cl)ccc21` gave a GI50 of 0.021 µM (SW982; resazurin; 72 h).
